Test results: paper PMC3406267 (The Open Medicinal Chemistry Journal, 2012)

Experiments:
CB2 = conditions: Fig. 2 and introduction; cited from earlier work
CB2R [1] = conditions: CB2R-mediated gastrointestinal assays; cited from earlier work
[2] = system: P-ERK 1/2 expression in HL-60 cells selectively expressing CB2R; conditions: cited from earlier work
CB1R = CB1R (Mus musculus, UniProt P47746); assay: Radioligand binding, CB1R, [3H]-CP-55,940 competition in mouse brain
CB2R [3] = molecular target: CB2R (Mus musculus, UniProt P47936); assay: Radioligand binding, CB2R, [3H]-CP-55,940 competition in mouse spleen homogenate
[4] = system: P-ERK 1/2 expression in HL-60 cells selectively expressing CB2R; assay: P-ERK 1/2 expression; format: cell-based, human
Summary of the method: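 HL-60 cells grown at 37 °C, 5% CO2, in RPMI 1640 with 10% heat-inactivated FBS, 25 mM HEPES, 2.5 mM pyruvate and gentamicin, and used at 80% confluency. Compounds were given in medium with 1% DMSO for 15 min, with or without 75 nM AM630 added 5 min before. Lysates (HEPES pH 7.9, 4 °C) were western-blotted for P-ERK1/2. Values are % of vehicle, five separate experiments, ±SEM.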

Sequence of CB1R (P47746 whole entry): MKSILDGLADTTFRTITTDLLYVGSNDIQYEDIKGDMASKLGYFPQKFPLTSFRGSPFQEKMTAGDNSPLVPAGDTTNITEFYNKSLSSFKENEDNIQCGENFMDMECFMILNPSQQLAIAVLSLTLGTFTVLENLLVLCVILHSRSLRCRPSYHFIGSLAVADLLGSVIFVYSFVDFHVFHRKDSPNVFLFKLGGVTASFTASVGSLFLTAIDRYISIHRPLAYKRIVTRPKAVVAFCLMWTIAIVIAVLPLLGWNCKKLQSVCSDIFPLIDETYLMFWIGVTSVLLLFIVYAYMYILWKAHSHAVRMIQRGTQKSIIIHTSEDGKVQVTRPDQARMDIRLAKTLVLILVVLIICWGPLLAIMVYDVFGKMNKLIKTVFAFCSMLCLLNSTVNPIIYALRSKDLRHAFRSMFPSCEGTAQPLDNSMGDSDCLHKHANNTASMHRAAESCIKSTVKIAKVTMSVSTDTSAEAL
Sequence of CB2R (Mus musculus, UniProt P47936) (P47936 whole entry): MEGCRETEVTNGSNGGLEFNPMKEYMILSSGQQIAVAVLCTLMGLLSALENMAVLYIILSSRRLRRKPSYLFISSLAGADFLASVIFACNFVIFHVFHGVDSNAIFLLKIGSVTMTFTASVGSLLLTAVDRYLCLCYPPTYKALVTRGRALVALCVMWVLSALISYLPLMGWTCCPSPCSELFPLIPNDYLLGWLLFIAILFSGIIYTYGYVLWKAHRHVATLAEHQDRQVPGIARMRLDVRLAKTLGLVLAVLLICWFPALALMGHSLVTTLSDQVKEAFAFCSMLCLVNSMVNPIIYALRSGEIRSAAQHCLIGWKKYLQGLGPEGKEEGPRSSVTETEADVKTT

| Molecule | Ki (CB1R) [nM] | Ki (CB2R [3]) [nM] | further results |
| --- | --- | --- | --- |
| 5-(4-chloro-3-methylphenyl)-1-(4-methylbenzyl)-N-fenchyl-1H-pyrazole-3-carboxamide [Compound 1] | – | – | selectivity ratio KiCB1/KiCB2 of SR144528 (CB2): > 600; in vivo CB2R antagonist activity (CB2R [1]): remarkable in vivo CB2R antagonist activity |
| Cc1ccc2c(c1)Cc1c(C(=O)NN3CCCCC3)nn(-c3ccc(Cl)cc3Cl)c1-2 [Compound 2, 1-(2,4-dichlorophenyl)-6-methyl-N-(piperidin-1-yl)-1,4-dihydroindeno[1,2-c]pyrazole-3-carboxamide] | – | – | CB2 intrinsic activity in vitro [2]: CB2 agonist activity in vitro |
| Cc1cc2c(cc1Cl)-c1c(c(C(=O)NC3CC4CCC3(C)C4(C)C)nn1-c1ccc(Cl)cc1Cl)C2 (stereo not drawn) [Compound 6, N-Bornyl-7-chloro-1-(2,4-dichlorophenyl)-6-methyl-1,4-dihydroindeno[1,2-c]pyrazole-3-carboxamide] | 2670 ± 167 | 474 ± 25 | – |
| Cc1cc2c(cc1Cl)-c1c(c(C(=O)NC3CC(C)CCC3C(C)C)nn1-c1ccc(Cl)cc1Cl)C2 (stereo not drawn) [Compound 9, N-Menthyl-7-chloro-1-(2,4-Dichlorophenyl)-6-methyl-1,4-dihydroindeno[1,2-c]pyrazole-3-carboxamide] | 1250 ± 359 | 3100 ± 283 | – |
| Cc1cc2c(cc1Cl)-c1c(c(C(=O)NC34CC5CC(CC(C5)C3)C4)nn1-c1ccc(Cl)cc1Cl)C2 [Compound 10, N-Adamant-1-yl-7-chloro-1-(2,4-dichlorophenyl)-6-methyl-1,4-dihydroindeno[1,2-c]pyrazole-3-carboxamide] | 1300 ± 347 | 425 ± 95 | – |
| Cc1cc2c(cc1Cl)-c1c(c(C(=O)NC3C4CC5CC(C4)CC3C5)nn1-c1ccc(Cl)cc1Cl)C2 (stereo not drawn) [Compound 11, N-Adamant-2-yl-7-chloro-1-(2,4-dichlorophenyl)-6-methyl-1,4-dihydroindeno[1,2-c]pyrazole-3-carboxamide] | 4620 ± 857 | 275 ± 25 | – |
| Cc1cc2c(cc1Cl)-c1c(c(C(=O)N[C@H]3CC[C@H](C)CC3)nn1-c1ccc(Cl)cc1Cl)C2 [Compound 14, Trans-N-(4-Methylcyclohexyl)-7-chloro-1-(2,4-dichlorophenyl)-6-meth-yl-1,4-dihydroindeno[1,2-c]pyrazole-3-carboxamide] | > 5000 | 325 ± 53 | – |
| Cc1cc2c(cc1Cl)-c1c(c(C(=O)NC3CCCCCC3)nn1-c1ccc(Cl)cc1Cl)C2 [Compound 16, N-Cycloheptyl-7-chloro-1-(2,4-dichlorophenyl)-6-methyl-1,4-dihydroindeno[1,2-c]pyrazole-3-carboxamide] | 3750 ± 1250 | 1520 ± 1240 | – |
| Cc1cc2c(cc1Cl)-c1c(c(C(=O)Nc3cccc4ccccc34)nn1-c1ccc(Cl)cc1Cl)C2 [Compound 18, N-(Naphthalen-1-yl)-7-chloro-1-(2,4-dichlorophenyl)-6-methyl-1,4-dihydroindeno[1,2-c]pyrazole-3-carboxamide] | > 5000 | 1130 ± 125 | – |
| Cc1cc2c(cc1Cl)-c1c(c(C(=O)NC(C)c3cccc4ccccc34)nn1-c1ccc(Cl)cc1Cl)C2 (stereo not drawn) [Compound 19, N-(1-(1-Naphthyl)ethyl)-7-chloro-1-(2,4-dichlorophenyl)-6-methyl-1,4-dihydroindeno[1,2-c]pyrazole-3-carboxamide] | > 5000 | 2400 ± 400 | – |
| Cc1cc2c(cc1Cl)Cc1c(C(=O)NC34CC5CC(CC(C5)C3)C4)nn(-c3ccc(Cl)cc3Cl)c1-2 [Compound 24, N-Adamant-1-yl-6-chloro-1-(2,4-dichlorophenyl)-7-methyl-1,4-dihydroindeno[1,2-c]pyrazole-3-carboxamide] | 4750 ± 20 | 1350 ± 813 | – |
| Cc1c(C(=O)c2cccc3ccccc23)c2cccc3c2n1[C@H](CN1CCOCC1)CO3 [WIN 55,212-2] | – | – | P-ERK 1/2 expression, percentage of increment versus vehicle ([4]; 75 nM (dose of maximum effect), 15 min exposure): +83.2 ± 18.9%; Effect on P-ERK 1/2 expression after 5 min pre-treatment with CB2 antagonist AM630 ([4]; AM630 75 nM, agonist at dose of maximum effect, 15 min): counteracted; P-ERK 1/2 expression in treated HL-60 cells versus vehicle ([4]; western blot, 15 min exposure): significant increase |
